The source made the active and inactive calls. The calls are words filed in the database; no cut-off is given here.

For data set [1], the target named is T1, Neuraminidase (Influenza A virus, UniProt B4URF0). Nature of the data set: Inhibition of Influenza A virus (A/chicken/Korea/01310/2001 (H9N2)) neuraminidase after 30 mins by spectrofluorimetric analysis.
The target of data set [2] is T1, Neuraminidase. Nature of the data set: Inhibition of Influenza A virus (A/Sw/Kor/CAH1/04 (H1N1) KCTC 11165BP neuraminidase after 30 mins by spectrofluorimetric analysis.
Data set [3] deals with Influenza A virus. Nature of the data set: Antiviral activity against influenza A virus A/PR/8/34(H1N1) infected in MDCK cells assessed as protection against virus-induced cytopathic effect after 3 to 4 days by neutral red dye assay. Type of data set: functional. The method in brief: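 Near-confluent MDCK monolayers (1 × 10^5 cells/well) inoculated with virus for 1 h, then medium replaced with DMEM containing 10 µg/mL trypsin plus compounds at several concentrations. Incubated 3-4 days at 37 °C, 5% CO2.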

The next data set has as its system MDCK. Nature of the data set: Cytotoxicity against MDCK cells at 97.56 uM after 48 hrs by neutral red dye assay. The data set is classed as cell-based, Canis lupus familiaris. Particulars: dog.
Data set [4] has as its system Influenza A virus. Nature of the data set: Antiviral activity against influenza A virus A/PR/8/34(H1N1) infected in MDCK cells at 15.92 uM after 24 hrs by immunofluorescence assay. Type of data set: functional, organism-based. The method, boiled down: (§1)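 MDCK cells on chamber slides infected with A/PR/8/34 at 1000 TCID50/mL for 2 h in infection medium (DMEM, 0.5% BSA, 1.5 µg/mL trypsin). Then cultured with compound in 5% FBS DMEM for 24 h at 37 °C. Cells fixed in 4% paraformaldehyde, permeabilised, stained with anti-M1 monoclonal antibody, FITC anti-mouse IgG secondary and DAPI. Fluorescence-positive cells counted by fluorescence microscopy.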

The test system of data set [5] is Influenza A virus. Nature of the data set: Antiviral activity against influenza A virus A/PR/8/34(H1N1) infected in MDCK cells at 3.18 uM after 24 hrs by immunofluorescence assay. The data set is classed as functional, organism-based. The method in brief: as §1

T1 sequence (B4URF0 whole entry): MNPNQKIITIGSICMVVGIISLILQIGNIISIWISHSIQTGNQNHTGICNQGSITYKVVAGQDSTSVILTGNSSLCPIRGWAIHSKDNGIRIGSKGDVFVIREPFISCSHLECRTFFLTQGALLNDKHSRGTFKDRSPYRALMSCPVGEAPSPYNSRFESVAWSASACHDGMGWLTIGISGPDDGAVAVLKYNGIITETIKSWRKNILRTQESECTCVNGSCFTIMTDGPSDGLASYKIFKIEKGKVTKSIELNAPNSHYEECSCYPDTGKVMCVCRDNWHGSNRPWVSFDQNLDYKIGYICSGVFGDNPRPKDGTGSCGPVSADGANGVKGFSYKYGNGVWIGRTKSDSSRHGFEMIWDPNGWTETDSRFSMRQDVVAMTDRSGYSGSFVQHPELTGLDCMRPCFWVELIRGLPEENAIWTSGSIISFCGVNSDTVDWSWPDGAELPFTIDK

Regarding `COc1c(C)c(O)c2c(c1C=O)O[C@H](c1ccccc1)CC2=O`, the IC50 came out at 299 µM at Neuraminidase [1] and 290 µM on Neuraminidase [2].
In the same order, the values of `Cc1c(O)c(C)c2c(c1O)C(=O)[C@H](O)[C@@H](c1ccccc1)O2` are 368 µM and 375 µM.
In the same order, the values of `COc1cc(O)c(C)c2c1C(=O)C[C@@H](c1ccccc1)O2` are greater than 500 µM and greater than 500 µM.
As for `COc1c(C)c2c(c(O)c1C=O)C(=O)C[C@@H](c1ccccc1)O2`, the IC50 came to 256 µM against Neuraminidase [1] and 269 µM on Neuraminidase [2].
With `COc1c(C)c(O)c(C)c(O)c1C(=O)/C=C/c1ccccc1`, the CC50 in the data set on Influenza A virus [3] was 78.4 µM.
Consider `Cc1c(O)cc(O)c2c1O[C@H](c1ccccc1)CC2=O`, for which the IC50 against Neuraminidase [1] and at Neuraminidase [2] was greater than 500 µM throughout.
`CCOC(=O)C1=C[C@@H](OC(CC)CC)[C@H](NC(C)=O)[C@@H](N)C1` [OSELTAMIVIR]: the Activity with MDCK is given as 7%.
As to `COc1cc(O)c(C)c(O)c1C(=O)/C=C/c1ccccc1`, the CC50 in the data set on Influenza A virus [3] turned out to be 135 µM.
For `COc1c(C)c(O)c2c(c1C)O[C@H](c1ccccc1)CC2=O`, the IC50 against Neuraminidase [1] and against Neuraminidase [2] was greater than 500 µM in each case.
For `Cc1c(O)c(C)c2c(c1O)C(=O)C[C@@H](c1ccccc1)O2` [DEMETHOXYMATTEUCINOL], the values for the concentration for half-maximal inhibition (IC50) on Neuraminidase [1] and against Neuraminidase [2] were 319 µM and 334 µM, respectively.
On the same counts, the results for `COc1c(C)c(O)c(C)c2oc(-c3ccccc3)cc(=O)c12` are 363 µM and 414 µM.
Regarding `COc1c(C)c(O)c(C)c2occ(-c3ccccc3)c(=O)c12`, the IC50 at Neuraminidase [1] is 391 µM; at Neuraminidase [2], 431 µM.
On the same counts, the results for `COc1c(C)c(O)c(C)c2c1C(=O)C[C@@](O)(c1ccccc1)O2` are 285 µM and 283 µM.
Take `COc1c(C)c(O)c(C)c(O)c1C(=O)/C=C/c1ccc(O)cc1`: in the data set with Influenza A virus [3], the CC50 was greater than 120 µM. Moreover, the result in the data set with Influenza A virus [4] and with Influenza A virus [5] was Active.
Take `COc1c(C)c(O)c(C)c(O)c1C(=O)/C=C/c1ccccc1O`: the CC50 in the data set with Influenza A virus [3] was greater than 120 µM.

Source of the values: ChEMBL document CHEMBL1268855 (J Nat Prod, 2010).
